The source made the active and inactive calls. No cut-off for these calls is given here.
Experiments:
Assay type in all cases: cell-based
[1] = target: T1, Inhibitor of nuclear factor kappa-B kinase subunit beta (Mus musculus) (UniProt O88351); test: Inhibition of IKKbeta in C57BL/6 mouse BMDM cells assessed as inhibition of LPS-induced RelA phosphorylation at 25 uM after 5 mins by Western blot analysis
T1 sequence (whole entry): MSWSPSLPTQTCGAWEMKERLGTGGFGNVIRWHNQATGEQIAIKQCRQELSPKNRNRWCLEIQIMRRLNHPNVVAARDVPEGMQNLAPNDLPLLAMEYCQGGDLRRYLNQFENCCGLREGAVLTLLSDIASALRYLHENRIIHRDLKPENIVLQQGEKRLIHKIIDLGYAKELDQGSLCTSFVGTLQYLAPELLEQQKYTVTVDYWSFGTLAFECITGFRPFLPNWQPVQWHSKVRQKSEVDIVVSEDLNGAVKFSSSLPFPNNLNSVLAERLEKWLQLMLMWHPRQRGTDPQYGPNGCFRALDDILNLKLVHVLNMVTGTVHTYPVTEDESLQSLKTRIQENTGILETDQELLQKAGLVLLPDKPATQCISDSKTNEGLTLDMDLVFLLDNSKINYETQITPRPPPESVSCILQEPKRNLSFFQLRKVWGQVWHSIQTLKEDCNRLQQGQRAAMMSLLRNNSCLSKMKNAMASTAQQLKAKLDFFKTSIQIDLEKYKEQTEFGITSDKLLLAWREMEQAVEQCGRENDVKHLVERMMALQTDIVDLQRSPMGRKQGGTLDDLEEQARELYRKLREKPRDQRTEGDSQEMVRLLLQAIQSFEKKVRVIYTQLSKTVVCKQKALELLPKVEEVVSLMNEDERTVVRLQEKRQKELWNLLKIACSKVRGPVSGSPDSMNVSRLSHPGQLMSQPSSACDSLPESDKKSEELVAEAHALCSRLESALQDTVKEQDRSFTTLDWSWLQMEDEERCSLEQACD
In short: (§1)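 C57BL/6 marrow-derived macrophages were cultured in 70% growth medium/30% L929-conditioned medium and refreshed 12-14 h before stimulation. Stimuli were TNF 40 ng/ml or LPS 100 ng/ml, ± compound at 25 μM from a 200x DMSO stock. Western blots tracked IKK, p38, IκBα and phospho-RelA. Results from three independent experiments were quantitated and normalized.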

[2] = target: MAP kinase p38 (Mus musculus) (UniProt P47811+O08911+Q9WUI1+Q9Z1B7); test: Inhibition of MAPK p38 in C57BL/6 mouse BMDM cells assessed as inhibition of TNFalpha-induced phosphorylation at 50 uM up to 90 mins by Western blot analysis
[3] = target: T1, Inhibitor of nuclear factor kappa-B kinase subunit beta (Mus musculus); test: Inhibition of IKKbeta in C57BL/6 mouse BMDM cells assessed as inhibition of LPS-induced IkappaBalpha phosphorylation at 25 uM after 5 mins by Western blot analysis; in short: as §1
[4] = target: T2, Toll-like receptor 9 (Mus musculus) (UniProt Q9EQU3); test: Inhibition of MyD88 recruitment to TLR9 in C57BL/6 mouse BMDM cells assessed as inhibition of CpG-induced p38 MAPK activity up to 90 mins
T2 sequence (whole entry): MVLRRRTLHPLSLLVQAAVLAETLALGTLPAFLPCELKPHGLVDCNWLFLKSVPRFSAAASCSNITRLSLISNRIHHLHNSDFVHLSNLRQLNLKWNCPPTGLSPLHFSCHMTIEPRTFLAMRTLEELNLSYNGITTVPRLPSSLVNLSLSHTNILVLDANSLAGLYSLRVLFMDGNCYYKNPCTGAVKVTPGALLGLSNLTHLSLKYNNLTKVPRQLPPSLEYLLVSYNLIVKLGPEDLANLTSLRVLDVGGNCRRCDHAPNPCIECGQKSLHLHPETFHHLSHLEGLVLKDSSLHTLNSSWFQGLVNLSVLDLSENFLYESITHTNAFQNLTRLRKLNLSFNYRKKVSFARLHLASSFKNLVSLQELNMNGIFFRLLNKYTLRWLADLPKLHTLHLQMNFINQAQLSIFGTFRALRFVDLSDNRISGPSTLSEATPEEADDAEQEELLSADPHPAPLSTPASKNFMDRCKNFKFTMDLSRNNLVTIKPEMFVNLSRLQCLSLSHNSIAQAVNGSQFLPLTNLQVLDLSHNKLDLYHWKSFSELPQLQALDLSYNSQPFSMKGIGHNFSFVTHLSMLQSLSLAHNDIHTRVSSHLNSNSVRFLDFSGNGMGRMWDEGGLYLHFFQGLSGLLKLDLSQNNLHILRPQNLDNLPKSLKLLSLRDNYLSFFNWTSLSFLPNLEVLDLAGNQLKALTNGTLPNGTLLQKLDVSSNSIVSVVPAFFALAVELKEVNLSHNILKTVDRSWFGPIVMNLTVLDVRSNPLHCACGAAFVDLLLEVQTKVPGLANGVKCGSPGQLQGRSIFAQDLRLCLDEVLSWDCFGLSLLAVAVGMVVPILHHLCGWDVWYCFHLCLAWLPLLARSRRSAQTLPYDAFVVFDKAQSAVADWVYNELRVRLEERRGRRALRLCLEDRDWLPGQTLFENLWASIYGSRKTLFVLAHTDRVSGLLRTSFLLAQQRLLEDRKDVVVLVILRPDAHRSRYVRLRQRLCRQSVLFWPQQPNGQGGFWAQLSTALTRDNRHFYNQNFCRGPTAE
In short: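 Bone marrow macrophages from C57BL/6 mice, grown in 70% growth medium (DMEM, 10% FBS) plus 30% L929-conditioned medium and given fresh medium 12-14 h before stimulation. Stimuli: IL-1 40 ng/ml, HKSA ~10^8 cfu/ml, pI:pC 50 μg/ml or CpG 10 μg/ml, ± compound at 10 μM (final) added from a 200x DMSO stock. IκBα and p38 profiled by immunoblot. Three independent experiments, quantitated and normalized.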

[5] = target: Toll-like receptor 4 (Homo sapiens) (UniProt O00206); test: Inhibition of MyD88 recruitment to TLR4 cytoplasmic domain expressed in CHO cells at 25 to 50 uM incubated for 30 mins prior to CCf2/AM loading measured after 1 hr by beta-lactamase complementation assay
In short: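 CHO cells co-expressing TLR4- and MyD88-β-lactamase fragment fusions, or empty-vector controls, were plated for 24 h and then treated 30 min with compound at 25 or 50 μM. Cells were loaded with 1 μM CCF2/AM for 1 h at room temperature and imaged by fluorescence microscopy (405 nm excitation, 435 nm long-pass emission). Read-out: percent of blue (β-lactamase-positive) cells.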

[6] = target: T1, Inhibitor of nuclear factor kappa-B kinase subunit beta (Mus musculus); test: Inhibition of IKKbeta in C57BL/6 mouse BMDM cells assessed as inhibition of LPS-induced phosphorylation at 25 uM after 5 mins by Western blot analysis; in short: as §1
[7] = target: T1, Inhibitor of nuclear factor kappa-B kinase subunit beta (Mus musculus); test: Inhibition of IKKbeta in C57BL/6 mouse BMDM cells assessed as inhibition of TNFalpha-induced IkappaBalpha phosphorylation at 50 uM up to 90 mins by Western blot analysis

Toll-like receptor 4 (Homo sapiens), sequence (O00206 whole entry, the tested form may be a part): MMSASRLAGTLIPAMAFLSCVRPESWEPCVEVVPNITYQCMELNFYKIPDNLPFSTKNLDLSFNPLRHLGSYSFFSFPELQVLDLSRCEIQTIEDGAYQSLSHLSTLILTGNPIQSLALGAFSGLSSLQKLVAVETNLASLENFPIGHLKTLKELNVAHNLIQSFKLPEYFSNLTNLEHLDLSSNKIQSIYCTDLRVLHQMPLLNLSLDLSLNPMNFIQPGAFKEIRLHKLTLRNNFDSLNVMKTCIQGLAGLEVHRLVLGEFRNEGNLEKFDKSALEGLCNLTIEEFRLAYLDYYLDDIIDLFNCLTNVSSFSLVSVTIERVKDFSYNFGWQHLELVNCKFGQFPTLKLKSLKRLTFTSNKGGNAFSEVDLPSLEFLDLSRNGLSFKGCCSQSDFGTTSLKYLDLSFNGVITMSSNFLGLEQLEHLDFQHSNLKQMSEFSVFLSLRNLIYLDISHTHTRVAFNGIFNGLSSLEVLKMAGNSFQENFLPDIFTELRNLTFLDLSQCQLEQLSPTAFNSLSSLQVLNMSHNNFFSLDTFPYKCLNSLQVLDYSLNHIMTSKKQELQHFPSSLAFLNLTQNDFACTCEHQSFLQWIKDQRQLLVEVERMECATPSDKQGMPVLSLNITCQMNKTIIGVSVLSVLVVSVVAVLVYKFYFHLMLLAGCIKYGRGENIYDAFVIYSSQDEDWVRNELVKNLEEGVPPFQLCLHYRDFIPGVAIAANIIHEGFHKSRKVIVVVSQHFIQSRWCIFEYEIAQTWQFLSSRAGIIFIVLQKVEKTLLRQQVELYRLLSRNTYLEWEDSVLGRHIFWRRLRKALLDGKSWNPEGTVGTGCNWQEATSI

- inhibition [1]: Active
- inhibition [2]: inactive
- inhibition [3]: Active
- inhibition [4]: inactive
- inhibition [5]: inactive
- inhibition [6]: Active
- inhibition [7]: inactive
SMILES: O=C(CCCCCN1C(=O)C=CC1=O)Oc1ccc2cc(C(C(=O)NCc3ccccc3)N(C(=O)Cc3ccc4c(c3)OCO4)C3CC3)ccc2c1 (configuration not stated)
